ChEMBL document CHEMBL4616673 (J Med Chem, 2020)
“And” between values parts separate entries of the source, which are not always exact repeats. Identical values can stand only once.

Experiments:
[1] = Acute toxicity in BALB/c mouse assessed as effect on blood BUN level at 400 mg/kg, po measured on day 14; type: organism-based; conditions: in vivo
Summary of the method: (§1)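 BALB/c mice, female and male, 6-8 weeks old, given oral doses within 24 h, up to 400 mg/kg (free compound) or 800 mg/kg (nanocrystal formulation). Watched for body weight loss, diarrhea, anorexia, skin ulcer and toxic death. Serum biochemistry panel was run at the end of treatment.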

[2] = Acute toxicity in BALB/c mouse assessed as effect on blood BUN level at 800 mg/kg, po measured on day 14; type: organism-based; conditions: in vivo; summary of the method: as §1
[3] = Acute toxicity in BALB/c mouse assessed as effect on blood CK level at 400 mg/kg, po measured on day 14; type: organism-based; conditions: in vivo; summary of the method: as §1
[4] = Acute toxicity in BALB/c mouse assessed as effect on heart at 800 mg/kg, po measured on day 14 by H and E staining based light microscopic analysis; type: organism-based; conditions: in vivo
Summary of the method: (§2)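 Female and male BALB/c mice, 6-8 weeks old, dosed orally within 24 h at up to 400 mg/kg (free compound) or 800 mg/kg (nanocrystal). At the end of treatment, heart, liver, spleen, lung and kidney were sectioned, stained with H&E and imaged by light microscopy.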

[5] = Acute toxicity in BALB/c mouse assessed as effect on spleen at 400 mg/kg, po measured on day 14 by H and E staining based light microscopic analysis; type: organism-based; conditions: in vivo; summary of the method: as §2
[6] = Stability of the compound in pH 1 to 7.4 buffer assessed as decrease in compound concentration at 0.01 mg/ml measured up to 24 hrs by LC-MS analysis; type: physicochemical; conditions: read-out: Drug degradation
Summary of the method: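 Compound at 0.01 mg/mL final in buffer containing 10% acetonitrile at pH 1.0, 4.5, 6.6, 7.4 or 9.0. Held at 37 °C, sampled at 0, 2, 4, 6, 8, 10, 12 and 24 h. Remaining compound by LC-MS.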

[7] = target: Dihydroorotate dehydrogenase (quinone), mitochondrial (Homo sapiens, UniProt Q02127); assay: Inhibition of human DHODH using dihydroorotate as substrate and CoQ10 as co-substrate preincubated for 30 mins followed by substrate addition by DCIP coupled microplate reader assay
Sequence of Dihydroorotate dehydrogenase (quinone), mitochondrial (Q02127 whole entry): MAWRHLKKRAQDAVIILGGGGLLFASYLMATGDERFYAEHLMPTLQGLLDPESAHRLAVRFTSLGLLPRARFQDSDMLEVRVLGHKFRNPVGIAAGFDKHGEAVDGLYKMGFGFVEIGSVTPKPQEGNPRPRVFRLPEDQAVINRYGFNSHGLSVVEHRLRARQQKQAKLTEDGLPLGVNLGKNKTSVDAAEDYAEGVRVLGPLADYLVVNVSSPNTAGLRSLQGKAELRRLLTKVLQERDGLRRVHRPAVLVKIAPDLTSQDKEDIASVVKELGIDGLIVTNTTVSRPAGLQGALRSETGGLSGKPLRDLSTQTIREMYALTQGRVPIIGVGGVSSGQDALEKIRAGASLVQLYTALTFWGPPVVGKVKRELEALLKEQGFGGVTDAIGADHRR

[8] = Acute toxicity in BALB/c mouse assessed as effect on kidney at 800 mg/kg, po measured on day 14 by H and E staining based light microscopic analysis; type: organism-based; conditions: in vivo; summary of the method: as §2
[9] = Half life in human liver microsomes at 1 uM in presence of NADPH by LC-MS analysis; type: ADME, Microsome
Summary of the method: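 Compound at 1 μM with 0.5 mg/mL human, rat or mouse liver microsomes and 1 mM NADPH. Stopped with acetonitrile at 0, 5, 15, 30, 45, 60 and 90 min, centrifuged. Supernatant analysed by LC-MS/MS.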

[10] = Acute toxicity in BALB/c mouse assessed as effect on lung at 800 mg/kg, po measured on day 14 by H and E staining based light microscopic analysis; type: organism-based; conditions: in vivo; summary of the method: as §2
Raji [11] = assay: Induction of apoptosis in human Raji cells assessed as late apoptotic cells at 0.031 uM measured after 48 hrs by Annexin V-FITC staining based flow cytometry (reference value: 0.7 %); type: functional
[12] = Acute toxicity in BALB/c mouse assessed as effect on blood TP level at 400 mg/kg, po measured on day 14; type: organism-based; conditions: in vivo; summary of the method: as §1
A-375 = assay: Antiproliferative activity against human A375 cells assessed as reduction in cell viability measured after 48 hrs by MTT assay; type: functional, cell-based; conditions: Homo sapiens, A-375, 48 h
[13] = Acute toxicity in BALB/c mouse assessed as effect on spleen at 800 mg/kg, po measured on day 14 by H and E staining based light microscopic analysis; type: organism-based; conditions: in vivo; summary of the method: as §2
[14] = Tmax in Sprague-Dawley rat at 25 mg/kg, po administered via gavage by LC-MS analysis; type: ADME, organism-based; conditions: in vivo
Summary of the method: (§3)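 Male Sprague-Dawley rats, fasted overnight, jugular vein catheter for serial blood sampling. Single dose of 25 mg/kg by oral gavage or 5 mg/kg by tail-vein injection. Blood drawn at set times and spun at once for plasma, plasma drug by LC-MS. Parameters given as mean, n = 6.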

[15] = Acute toxicity in BALB/c mouse assessed as effect on blood UA level at 800 mg/kg, po measured on day 14; type: organism-based; conditions: in vivo; summary of the method: as §1
HeLa = assay: Antiproliferative activity against human HeLa cells assessed as reduction in cell viability measured after 48 hrs by MTT assay; type: functional, cell-based; conditions: Homo sapiens, HeLa, 48 h
[16] = Acute toxicity in BALB/c mouse assessed as effect on blood HDL level at 800 mg/kg, po measured on day 14; type: organism-based; conditions: in vivo; summary of the method: as §1
Raji [17] = assay: Induction of apoptosis in human Raji cells assessed as late apoptotic cells at 0.063 uM measured after 48 hrs by Annexin V-FITC staining based flow cytometry (reference value: 0.7 %); type: functional
[18] = Oral bioavailability in Sprague-Dawley rat at 25 mg/kg administered via gavage by LC-MS analysis; type: ADME, organism-based; conditions: in vivo; summary of the method: as §3
Raji [19] = assay: Induction of apoptosis in human Raji cells assessed as early apoptotic cells at 0.063 uM measured after 48 hrs by Annexin V-FITC staining based flow cytometry (reference value: 1 %); type: functional
[20] = Acute toxicity in po dosed BALB/c mouse assessed as maximum tolerated dose; type: organism-based; conditions: in vivo
Summary of the method: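 Acute oral dose-escalation in female and male BALB/c mice, 6-8 weeks old, dosed within 24 h. MTD is the highest dose without obvious side effects: body weight loss, diarrhea, anorexia, skin ulcer or toxic death.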

[21] = Half life in Sprague-Dawley rat at 25 mg/kg, po administered via gavage by LC-MS analysis; type: ADME, organism-based; conditions: in vivo
Summary of the method: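 Male Sprague-Dawley rats, fasted overnight, with jugular vein catheters for serial blood sampling. Single dose given by oral gavage (25 mg/kg) or tail-vein injection (5 mg/kg). Blood drawn at set times and centrifuged at once for plasma. Plasma drug levels measured by LC-MS. Parameters reported as means, n = 6.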

Raji [22] = assay: Induction of mitochondrial membrane potential loss in human Raji cells measured after 48 hrs by TMRM staining based fluorescence assay; type: functional, cell-based
Summary of the method: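 Raji cells treated 48 h (CCCP as positive control), washed in PBS. Incubated with TMRM at 100 nM final for 15 min at 37 °C, fluorescence read at ex 510/em 580 nm. Mean ± SD.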

[23] = Acute toxicity in BALB/c mouse assessed as effect on kidney at 400 mg/kg, po measured on day 14 by H and E staining based light microscopic analysis; type: organism-based; conditions: in vivo; summary of the method: as §2
Raji [24] = assay: Induction of apoptosis in human Raji cells assessed as live cells at 0.063 uM measured after 48 hrs by Annexin V-FITC staining based flow cytometry (reference value: 98.09 %); type: functional
Raji [25] = assay: Induction of apoptosis in human Raji cells assessed as necrotic cells at 0.031 uM measured after 48 hrs by Annexin V-FITC staining based flow cytometry (reference value: 0.21 %); type: functional
HCT-116 = assay: Antiproliferative activity against human HCT116 cells assessed as reduction in cell viability measured after 48 hrs by MTT assay; type: functional, cell-based; conditions: Homo sapiens, HCT-116, 48 h

Q: What does the source list for `O=C1c2ccccc2C(=O)c2c1nnn2-c1cc(F)c(-c2ccccc2F)c(F)c1`?
A: Activity [1]: Non-Toxic; Activity [2]: Non-Toxic; Activity [3]: Non-Toxic; Activity [4]: Non-Toxic; Activity [5]: Non-Toxic; degraded at 24 h, 0.01 mg/ml [6]: 1.6 to 9%; IC50 [7]: 4.5 nM; Activity [8]: Non-Toxic; half-life at 1 µM ([9]; liver microsomes): 0.533 h; t1/2 ([9]; microsomes, 1 µM): 1.05 h; Activity [10]: Non-Toxic; Activity (Raji [11]): 3.4%; Activity [12]: Non-Toxic; IC50 (A-375): 20 nM; Activity [13]: Non-Toxic; Tmax [14]: 10 h and 27 h; Activity [15]: Non-Toxic; IC50 (HeLa): > 10000 nM; Activity [16]: Non-Toxic; Activity (Raji [17]): 4.26%; F [18]: 9.66% and 25.16%; Activity (Raji [19]): 3.08%; MTD ([20]; BALB/c, read-out: MTD): 400 mg/kg; MTD [20]: 800 mg/kg; half-life ([21]; Sprague-Dawley): 8.83 h; t1/2 [21]: 12.47 h; Activity (Raji [22]): Dose-dependent effect; Activity [23]: Non-Toxic; Activity (Raji [24]): 92.31%; Activity (Raji [25]): 0.37%; IC50 (HCT-116): 290 nM
